ChEMBL document CHEMBL3259762, “Synthesis of novel 1,2,3-triazole derivatives of isoniazid and their in vitro and in vivo antimycobacterial activity evaluation” (Eur J Med Chem, 2014)
Converted amounts (≈) assume the structure as drawn. The source made the active and inactive calls. No cut-off for these calls is given here.

Legend:
[1] = system: THP-1; assay: Cytotoxicity against human THP1 cells; type: cell-based
[2] = system: Mycobacterium tuberculosis; assay: Antimycobacterial activity against Mycobacterium tuberculosis H37Rv ATCC 27294 after 14 days by microscopy; type: functional; conditions: H37Rv ATCC 27294, 336 h
Outline: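 2-fold serial dilutions of compounds (from DMSO stocks), 50 to 0.195 µM final, in 7H9 broth with 0.05% Tween 80, 0.2% glycerol and ADS. Inoculum is a culture grown to A600 0.2 and diluted 1:1000. Incubated at 37 C for 14 days. MIC99 (99% growth inhibition) read macroscopically with an inverted plate reader. Done in triplicate.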

[3] = system: Mycobacterium tuberculosis; assay: Antimycobacterial activity against Mycobacterium tuberculosis H37Rv ATCC 27294 infected in Balb/c mouse assessed as reduction in bacterial load in spleen at 25 mg/kg, po qd administered five days in a week starting 2 weeks post challenge measured after 3 to 6 weeks relative to untreated control; type: functional, organism-based; design: dose 25 mg/kg
Outline: (§1)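 Balb/c mice of either sex (25-30 g) infected by aerosol in an inhalation chamber, about 1000 bacilli/lung. Oral gavage once daily, 5 days/week, starting 2 weeks post-infection. DMSO and untreated groups as controls. N = 5/group, killed at 3, 6 and 10 weeks of therapy. Lung or spleen homogenates in saline plated in duplicate on 7H11 agar, 37 C for 3–4 weeks. Read-out is log10 CFU/organ.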

[4] = system: Mycobacterium tuberculosis; assay: Antimycobacterial activity against Mycobacterium tuberculosis H37Rv ATCC 27294 infected in Balb/c mouse assessed as reduction in bacterial load in lung at 25 mg/kg, po qd administered five days in a week starting 2 weeks post challenge measured after 3 to 10 weeks relative to untreated control; type: functional, organism-based; design: dose 25 mg/kg; outline: as §1
[5] = system: Mycobacterium tuberculosis; assay: Antimycobacterial activity against Mycobacterium tuberculosis H37Rv ATCC 27294 infected in Balb/c mouse assessed as reduction in bacterial load in spleen at 50 mg/kg, po qd administered five days in a week starting 2 weeks post challenge measured after 10 weeks relative to DMSO-treated control; type: functional; outline: as §1
[6] = system: Mycobacterium tuberculosis; assay: Antimycobacterial activity against Mycobacterium tuberculosis H37Rv ATCC 27294 infected in Balb/c mouse assessed as reduction in bacterial load in spleen at 25 mg/kg, po qd administered five days in a week starting 2 weeks post challenge measured after 10 weeks relative to untreated control; type: functional; outline: as §1
[7] = system: Mycobacterium tuberculosis; assay: Antimycobacterial activity against Mycobacterium tuberculosis H37Rv ATCC 27294 infected in Balb/c mouse assessed as reduction in bacterial load in lung at 100 mg/kg, po qd administered five days in a week starting 2 weeks post challenge measured after 3 weeks relative to DMSO-treated control; type: functional; outline: as §1
[8] = system: Mycobacterium tuberculosis; assay: Ratio of isoniazid MIC99 to compound MIC99 for Mycobacterium tuberculosis H37Rv ATCC 27294 after 14 days by microscopy; type: functional
[9] = system: Mycobacterium tuberculosis; assay: Antimycobacterial activity against Mycobacterium tuberculosis H37Rv ATCC 27294 infected in Balb/c mouse assessed as reduction in bacterial load in spleen at 100 mg/kg, po qd administered five days in a week starting 2 weeks post challenge measured after 3 weeks relative to DMSO-treated control; type: functional; outline: as §1
[10] = system: Mycobacterium tuberculosis; assay: Antimycobacterial activity against Mycobacterium tuberculosis H37Rv ATCC 27294 infected in Balb/c mouse assessed as reduction in bacterial load in lung at 100 mg/kg, po qd administered five days in a week starting 2 weeks post challenge measured after 6 weeks relative to DMSO-treated control; type: functional; outline: as §1
[11] = system: Mycobacterium tuberculosis; assay: Antimycobacterial activity against Mycobacterium tuberculosis H37Rv ATCC 27294 infected in Balb/c mouse assessed as reduction in bacterial load in spleen at 100 mg/kg, po qd administered five days in a week starting 2 weeks post challenge measured after 10 weeks relative to DMSO-treated control; type: functional
[12] = system: Mycobacterium tuberculosis; assay: Antimycobacterial activity against Mycobacterium tuberculosis H37Rv ATCC 27294 infected in Balb/c mouse assessed as reduction in bacterial load in spleen at 50 mg/kg, po qd administered five days in a week starting 2 weeks post challenge measured after 6 weeks relative to DMSO-treated control; type: functional; outline: as §1
[13] = system: Mycobacterium tuberculosis; assay: Antimycobacterial activity against Mycobacterium tuberculosis H37Rv ATCC 27294 infected in Balb/c mouse assessed as reduction in bacterial load in lung at 50 mg/kg, po qd administered five days in a week starting 2 weeks post challenge measured after 3 to 10 weeks relative to untreated control; type: functional, organism-based; design: dose 50 mg/kg; outline: as §1
[14] = system: Mycobacterium tuberculosis; assay: Antimycobacterial activity against Mycobacterium tuberculosis H37Rv ATCC 27294 infected in Balb/c mouse assessed as reduction in bacterial load in lung at 100 mg/kg, po qd administered five days in a week starting 2 weeks post challenge measured after 10 weeks relative to DMSO-treated control; type: functional; outline: as §1
[15] = system: Mycobacterium tuberculosis; assay: Antimycobacterial activity against Mycobacterium tuberculosis H37Rv ATCC 27294 infected in Balb/c mouse assessed as reduction in bacterial load in spleen at 100 mg/kg, po qd administered five days in a week starting 2 weeks post challenge measured after 6 weeks relative to DMSO-treated control; type: functional; outline: as §1
[16] = system: Mycobacterium tuberculosis; assay: Antimycobacterial activity against Mycobacterium tuberculosis H37Rv ATCC 27294 infected in Balb/c mouse assessed as reduction in bacterial load in spleen at 50 mg/kg, po qd administered five days in a week starting 2 weeks post challenge measured after 3 weeks relative to DMSO-treated control; type: functional; outline: as §1
[17] = system: Mycobacterium tuberculosis; assay: Antimycobacterial activity against Mycobacterium tuberculosis H37Rv ATCC 27294 infected in Balb/c mouse assessed as reduction in bacterial load in spleen at 100 mg/kg, po qd administered five days in a week starting 2 weeks post challenge measured after 6 weeks relative to untreated control; type: functional; outline: as §1
[18] = system: Mycobacterium tuberculosis; assay: Antimycobacterial activity against Mycobacterium tuberculosis H37Rv ATCC 27294 infected in Balb/c mouse assessed as reduction in bacterial load in spleen at 100 mg/kg, po qd administered five days in a week starting 2 weeks post challenge measured after 3 weeks relative to untreated control; type: functional; outline: as §1
[19] = system: Mycobacterium tuberculosis; assay: Antimycobacterial activity against Mycobacterium tuberculosis H37Rv ATCC 27294 infected in Balb/c mouse assessed as reduction in bacterial load in lung at 100 mg/kg, po qd administered five days in a week starting 2 weeks post challenge measured after 10 weeks relative to untreated control; type: functional; outline: as §1
[20] = system: Mycobacterium tuberculosis; assay: Antimycobacterial activity against Mycobacterium tuberculosis H37Rv ATCC 27294 infected in Balb/c mouse assessed as reduction in bacterial load in lung at 100 mg/kg, po qd administered five days in a week starting 2 weeks post challenge measured after 3 weeks relative to untreated control; type: functional; outline: as §1
[21] = system: Mycobacterium tuberculosis; assay: Antimycobacterial activity against Mycobacterium tuberculosis H37Rv ATCC 27294 infected in Balb/c mouse assessed as reduction in bacterial load in spleen at 100 mg/kg, po qd administered five days in a week starting 2 weeks post challenge measured after 10 weeks relative to untreated control; type: functional; outline: as §1
[22] = system: Mycobacterium tuberculosis; assay: Antimycobacterial activity against Mycobacterium tuberculosis H37Rv ATCC 27294 infected in Balb/c mouse assessed as reduction in bacterial load in lung at 100 mg/kg, po qd administered five days in a week starting 2 weeks post challenge measured after 6 weeks relative to untreated control; type: functional; outline: as §1

Row | SMILES | Activity [1] [µM] | MIC99 [2] [µM] | also measured
1 | O=C(N/N=C/c1ccc(OCCCn2cc(COc3ccc(Cl)cc3)nn2)cc1)c1ccncc1 | > 50 | 0.78 (≈ 0.383 µg/mL) | 
2 | CCCCc1cn(CCOc2ccc(/C=N/NC(=O)c3ccncc3)cc2)nn1 | > 50 | 0.78 (≈ 0.306 µg/mL) | 
3 | CCC(=O)OCc1cn(CCCOc2ccc(/C=N/NC(=O)c3ccncc3)cc2)nn1 | > 50 | 0.78 (≈ 0.34 µg/mL) | 
4 | O=C(N/N=C/c1ccc(OCCCn2cc(COc3ccccc3)nn2)cc1)c1ccncc1 | > 50 | 0.39 (≈ 0.178 µg/mL) | 
5 | O=C(N/N=C/c1ccc(OCCn2cc(-c3ccccn3)nn2)cc1)c1ccncc1 | > 50 | 0.39 (≈ 0.161 µg/mL) | 
6 | O=C(N/N=C/c1ccc(OCCn2cc(COc3ccccc3)nn2)cc1)c1ccncc1 | > 50 | 0.39 (≈ 0.173 µg/mL) | 
7 | O=C(N/N=C/c1ccc(OCCn2cc(COc3ccc(Cl)cc3)nn2)cc1)c1ccncc1 | > 50 | 0.195 (≈ 0.093 µg/mL) | Activity [3]: inactive; Activity [4]: inactive; log10cfu [5]: 3.31; log10cfu [6]: 1.5; log10cfu [7]: 0.02; Ratio [8]: 2; log10cfu [9]: 1.46; log10cfu [10]: 0.82; log10cfu [11]: 2.58; log10cfu [12]: 2.15; Activity [13]: inactive; log10cfu [14]: 0.91; log10cfu [15]: 2.58; log10cfu [16]: 1.08
8 | Cc1ccc(OCc2cn(CCOc3ccc(/C=N/NC(=O)c4ccncc4)cc3)nn2)cc1 | > 50 | 0.39 (≈ 0.178 µg/mL) | 
9 | CCC(=O)OCc1cn(CCOc2ccc(/C=N/NC(=O)c3ccncc3)cc2)nn1 | > 50 | 0.78 (≈ 0.33 µg/mL) | 
10 | CC(C)n1cc(COc2ccc(/C=N/NC(=O)c3ccncc3)cc2)nn1 | > 50 | 0.78 (≈ 0.284 µg/mL) | 
11 | O=C(N/N=C/c1ccc(OCc2cn(Cc3ccccc3)nn2)cc1)c1ccncc1 | > 50 | 0.78 (≈ 0.322 µg/mL) | 
12 | CO[C@H]1/C=C/O[C@@]2(C)Oc3c(C)c(O)c4c(O)c(c(/C=N/N5CCN(C)CC5)c(O)c4c3C2=O)NC(=O)/C(C)=C\C=C\[C@H](C)[C@H](O)[C@@H](C)[C@@H](O)[C@@H](C)[C@H](OC(C)=O)[C@@H]1C [RIFAMPIN] |  |  | log10cfu [7]: 1.93; log10cfu [9]: 1.76; log10cfu [10]: 2.8; log10cfu [14]: 6.14; log10cfu [15]: 3.31
13 | CCCn1cc(COc2ccc(/C=N/NC(=O)c3ccncc3)cc2)nn1 | > 50 | 0.78 (≈ 0.284 µg/mL) | 
14 | CCCCCn1cc(COc2ccc(/C=N/NC(=O)c3ccncc3)cc2)nn1 | > 50 | 0.39 (≈ 0.153 µg/mL) | 
15 | O=C(N/N=C/c1ccc(OCCn2cc(C3(O)CCCCC3)nn2)cc1)c1ccncc1 | > 50 | 0.39 (≈ 0.169 µg/mL) | 
16 | O=C(N/N=C/c1ccc(OCCCn2cc(C3(O)CCCCC3)nn2)cc1)c1ccncc1 | > 50 | 0.78 (≈ 0.35 µg/mL) | 
17 | Cc1ccc(OCc2cn(CCCOc3ccc(/C=N/NC(=O)c4ccncc4)cc3)nn2)cc1 | > 50 | 0.78 (≈ 0.367 µg/mL) | 
18 | CCCc1cn(CCCOc2ccc(/C=N/NC(=O)c3ccncc3)cc2)nn1 | > 50 | 0.78 (≈ 0.306 µg/mL) | 
19 | CCCCc1cn(CCCOc2ccc(/C=N/NC(=O)c3ccncc3)cc2)nn1 | > 50 | 0.39 (≈ 0.159 µg/mL) | 
20 | O=C(N/N=C/c1ccc(OCCn2cc(CO)nn2)cc1)c1ccncc1 | > 50 | 0.78 (≈ 0.286 µg/mL) | 
21 | O=C(N/N=C/c1ccc(OCCn2cc(-c3ccccc3)nn2)cc1)c1ccncc1 | > 50 | 0.39 (≈ 0.161 µg/mL) | 
22 | O=C(N/N=C/c1ccc(OCCCn2cc(CO)nn2)cc1)c1ccncc1 | > 50 | 0.78 (≈ 0.297 µg/mL) | 
23 | CCCCn1cc(COc2ccc(/C=N/NC(=O)c3ccncc3)cc2)nn1 | > 50 | 0.39 (≈ 0.148 µg/mL) | 
24 | NNC(=O)c1ccncc1 [ISONIAZID] |  | 0.39 (≈ 0.0535 µg/mL) | log10cfu [17]: 3.68; log10cfu [18]: 2.66; log10cfu [19]: 3.38; log10cfu [20]: 1.22; log10cfu [21]: 4; log10cfu [22]: 2.59
